Legend:
[1] = Half life in Sprague-Dawley rat lung at 1 umol/kg, it administered as micronized powder measured up to 24 hrs post dose by electrospray LC-MS analysis; type: ADME, tissue-based; conditions: inhaled or intranasal
In short: (§1)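 Sprague-Dawley rats (250−400 g) dosed intratracheally with micronized dry powder blended with coarse lactose, delivered by insufflator under isoflurane anaesthesia. Blood collected in heparinized tubes and spun at 1200g for 15 min. Lung sampled at 0.25, 1, 2, 4, 8, 16 and 24 h, n = 3 per time point.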

[2] = MRTlast in Sprague-Dawley rat plasma at 1 umol/kg, it administered as micronized powder measured up to 24 hrs post dose by electrospray LC-MS analysis; type: ADME, cell-free; conditions: inhaled or intranasal; in short: as §1
[3] = target: T1, Amine oxidase [flavin-containing] A (Homo sapiens, UniProt P21397); assay: Binding affinity to human monoamine oxidase A at 1 uM
T1 sequence (P21397 whole entry): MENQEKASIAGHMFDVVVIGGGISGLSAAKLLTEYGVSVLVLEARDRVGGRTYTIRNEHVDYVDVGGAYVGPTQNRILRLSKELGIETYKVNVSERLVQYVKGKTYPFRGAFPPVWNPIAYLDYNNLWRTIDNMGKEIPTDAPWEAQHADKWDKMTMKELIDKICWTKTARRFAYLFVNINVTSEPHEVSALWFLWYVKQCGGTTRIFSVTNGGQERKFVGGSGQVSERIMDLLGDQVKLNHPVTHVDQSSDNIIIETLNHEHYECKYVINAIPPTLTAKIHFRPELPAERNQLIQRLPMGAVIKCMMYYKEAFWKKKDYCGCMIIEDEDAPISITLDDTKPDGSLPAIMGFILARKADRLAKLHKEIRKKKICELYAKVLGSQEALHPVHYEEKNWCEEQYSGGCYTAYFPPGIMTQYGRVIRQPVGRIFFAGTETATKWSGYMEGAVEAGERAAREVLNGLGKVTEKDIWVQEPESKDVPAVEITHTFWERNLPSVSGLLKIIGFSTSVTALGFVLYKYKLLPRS
In short: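 Off-target screening panel of about 400 receptors, enzymes and ion channels, run at 1 μM. Result expressed as % binding.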

Lung [4] = assay: Tlast in Sprague-Dawley rat lung at 1 umol/kg, it administered as micronized powder measured up to 24 hrs post dose by electrospray LC-MS analysis; type: ADME, tissue-based; conditions: in vivo, inhaled_or_intranasal; in short: as §1
[5] = Stability in human hepatocytes assessed as parent compound remaining at 10 uM after 60 mins by LC-MS/MS analysis; type: ADME, cell-based, Hepatocyte; conditions: read-out: Stability
In short: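 Pooled mixed-sex cryopreserved human hepatocytes (1 million cells/mL) in Leibovitz L-15 at 37 °C, compound at 10 μM in duplicate. Sampled at 0 and 60 min. Protein-free supernatant evaporated under nitrogen, reconstituted in mobile phase and analysed by LC−MS/MS. Cell-free medium incubation for 60 min as control.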

[6] = target: 3',5'-cyclic-AMP phosphodiesterase 4B (Homo sapiens, UniProt Q07343); assay: Inhibition of human recombinant PDE4B expressed insect sf9 cells by radiometric assay
In short: (§2)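 Human recombinant PDEs expressed in Sf9 cells, except PDE6 purified from bovine retina. Radiometric two-step method, modified from Thompson and Appleman. Five concentrations in duplicate, starting at 30 μM with 1:10 serial dilution, 1% final DMSO.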

[7] = target: High affinity cAMP-specific and IBMX-insensitive 3',5'-cyclic phosphodiesterase 8A (Homo sapiens, UniProt O60658); assay: Inhibition of human recombinant PDE8A1 expressed insect sf9 cells by radiometric assay; in short: as §2
[8] = Apparent permeability across basolateral to apical side in human Caco2 cells at 10 uM after 2 hrs by LC-MS/MS analysis; type: ADME, cell-based; conditions: Caco-2
Plasma [9] = assay: Cmax in Sprague-Dawley rat plasma at 1 umol/kg, it administered as micronized powder measured up to 24 hrs post dose by electrospray LC-MS analysis; type: ADME, cell-free; set-up: dose 1 umol/kg; conditions: inhaled_or_intranasal; in short: as §1
[10] = Inhibition of PDE4 in human U937 cell lysates assessed as residual cAMP after 2.5 mins by LANCE assay
[11] = target: cAMP and cAMP-inhibited cGMP 3',5'-cyclic phosphodiesterase 10A (Homo sapiens, UniProt Q9Y233); assay: Inhibition of human recombinant PDE10A2 expressed insect sf9 cells by radiometric assay; in short: as §2
[12] = Tmax in Sprague-Dawley rat plasma at 1 umol/kg, it administered as micronized powder measured up to 24 hrs post dose by electrospray LC-MS analysis; type: ADME, cell-free; conditions: inhaled or intranasal; in short: as §1
Plasma [13] = assay: AUClast in Sprague-Dawley rat plasma at 1 umol/kg, it administered as micronized powder measured up to 24 hrs post dose by electrospray LC-MS analysis; type: ADME, cell-free; conditions: inhaled_or_intranasal; in short: as §1
[14] = Ratio of drug uptake in Sprague-Dawley rat lung to plasma at 1 umol/kg, it administered as micronized powder measured up to 8 hrs post dose by electrospray LC-MS analysis; type: ADME; conditions: other tissue, inhaled_or_intranasal
[15] = Intrinsic clearance in human liver microsomes at 1 uM measured after 60 mins in presence NADPH by LC-MS/MS analysis; type: ADME, microsome; conditions: read-out: CLH
In short: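 Compound at 1 μM with human liver microsomes (0.8 mg protein/mL) in Dulbecco's buffer pH 7.4, 1 mM NADPH, 37 °C, in duplicate. Sampled at 0, 5, 10, 20, 30 and 60 min, quenched with ice-cold acetonitrile, and unchanged compound measured by LC−MS/MS. No-NADPH controls; midazolam (1 μM) as phase I control.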

[16] = Metabolic stability in human lung S9 fraction assessed as compound remaining at 1 uM measured after 60 mins in presence of NADPH by LC-MS/MS analysis; type: ADME; conditions: read-out: Stability
Rattus norvegicus = assay: Anti-inflammatory activity in OVA-induced airway inflammation Brown Norway rat model assessed inhibition of eosinophils recruitment in bronchoalveolar lavage fluid administered intratracheally as powder formulation 2 hrs before aerosolized OVA challenge measured at 24 hrs post aerosolized OVA challenge; type: functional; conditions: for ED50: inhaled or nasal
In short: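 Male Brown Norway rats sensitized i.p. with OVA (1 mg/rat) plus Al(OH)3 (100 mg/rat) in saline on 3 consecutive days. Challenged 2–3 weeks later with nose-only 1% OVA aerosol for 30 min. Lactose-blended dry powder (10 mg/kg total powder) insufflated intratracheally; dose taken from needle weight difference. BAL with 3 × 4 mL HBSS/EDTA/HEPES at 24 h; total and differential counts by automated counter. ED50 from fitted dose–response curve.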

[17] = target: Voltage-gated inwardly rectifying potassium channel KCNH2 (Homo sapiens, UniProt Q12809); assay: Inhibition of human ERG at 1 uM
[18] = MRTlast in Sprague-Dawley rat lung at 1 umol/kg, it administered as micronized powder measured up to 24 hrs post dose by electrospray LC-MS analysis; type: ADME, tissue-based; conditions: inhaled or intranasal; in short: as §1
[19] = target: Dual specificity calcium/calmodulin-dependent 3',5'-cyclic nucleotide phosphodiesterase 1A (Homo sapiens, UniProt P54750); assay: Inhibition of human recombinant PDE1A expressed insect sf9 cells by radiometric assay; in short: as §2
[20] = Apparent permeability across apical to basolateral side in human Caco2 cells at 10 uM after 2 hrs by LC-MS/MS analysis; type: ADME, cell-based; conditions: Caco-2
Lung [21] = assay: AUClast in Sprague-Dawley rat lung at 1 umol/kg, it administered as micronized powder measured up to 24 hrs post dose by electrospray LC-MS analysis; type: ADME, tissue-based; conditions: in vivo, inhaled_or_intranasal; in short: as §1
[22] = Inhibition of PDE4 in human PBMC assessed as reduction in LPS-induced TNFalpha release after 18 hrs by quantitative ELISA

High affinity cAMP-specific and IBMX-insensitive 3',5'-cyclic phosphodiesterase 8A, sequence (O60658 whole entry): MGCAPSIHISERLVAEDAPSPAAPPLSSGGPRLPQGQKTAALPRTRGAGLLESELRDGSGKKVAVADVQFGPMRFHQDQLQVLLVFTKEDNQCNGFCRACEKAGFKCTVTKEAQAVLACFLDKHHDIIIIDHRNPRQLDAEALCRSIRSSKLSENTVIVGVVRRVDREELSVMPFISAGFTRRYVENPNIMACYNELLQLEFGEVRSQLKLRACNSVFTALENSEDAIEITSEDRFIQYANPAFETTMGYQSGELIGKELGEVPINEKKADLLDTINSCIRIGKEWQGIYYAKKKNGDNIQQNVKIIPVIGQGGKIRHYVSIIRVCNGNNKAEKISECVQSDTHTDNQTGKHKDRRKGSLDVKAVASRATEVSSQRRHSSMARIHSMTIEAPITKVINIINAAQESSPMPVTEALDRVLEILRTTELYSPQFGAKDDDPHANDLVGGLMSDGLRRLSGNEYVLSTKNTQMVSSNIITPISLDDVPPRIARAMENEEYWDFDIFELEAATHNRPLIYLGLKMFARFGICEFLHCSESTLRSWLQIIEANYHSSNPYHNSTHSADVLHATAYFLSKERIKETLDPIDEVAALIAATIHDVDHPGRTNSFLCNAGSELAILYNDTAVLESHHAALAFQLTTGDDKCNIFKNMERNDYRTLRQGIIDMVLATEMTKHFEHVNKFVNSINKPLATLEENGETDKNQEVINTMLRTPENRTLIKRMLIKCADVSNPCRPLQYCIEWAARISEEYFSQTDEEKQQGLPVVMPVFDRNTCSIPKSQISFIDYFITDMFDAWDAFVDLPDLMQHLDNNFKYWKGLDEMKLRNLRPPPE
Dual specificity calcium/calmodulin-dependent 3',5'-cyclic nucleotide phosphodiesterase 1A, sequence (P54750 whole entry): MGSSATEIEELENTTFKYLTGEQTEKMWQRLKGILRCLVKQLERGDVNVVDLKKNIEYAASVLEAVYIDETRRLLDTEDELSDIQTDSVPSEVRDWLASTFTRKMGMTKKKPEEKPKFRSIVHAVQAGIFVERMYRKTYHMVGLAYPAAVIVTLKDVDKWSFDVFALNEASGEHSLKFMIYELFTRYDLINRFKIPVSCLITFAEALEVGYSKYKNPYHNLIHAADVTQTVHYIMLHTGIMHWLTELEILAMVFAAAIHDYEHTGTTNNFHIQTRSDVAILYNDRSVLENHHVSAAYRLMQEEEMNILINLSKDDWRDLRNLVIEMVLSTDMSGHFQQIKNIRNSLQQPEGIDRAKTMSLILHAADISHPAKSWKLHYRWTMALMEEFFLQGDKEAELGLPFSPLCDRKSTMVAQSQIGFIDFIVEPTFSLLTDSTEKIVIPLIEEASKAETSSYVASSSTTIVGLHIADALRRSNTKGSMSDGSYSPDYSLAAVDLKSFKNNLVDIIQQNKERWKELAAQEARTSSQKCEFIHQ
3',5'-cyclic-AMP phosphodiesterase 4B, sequence (Q07343 whole entry): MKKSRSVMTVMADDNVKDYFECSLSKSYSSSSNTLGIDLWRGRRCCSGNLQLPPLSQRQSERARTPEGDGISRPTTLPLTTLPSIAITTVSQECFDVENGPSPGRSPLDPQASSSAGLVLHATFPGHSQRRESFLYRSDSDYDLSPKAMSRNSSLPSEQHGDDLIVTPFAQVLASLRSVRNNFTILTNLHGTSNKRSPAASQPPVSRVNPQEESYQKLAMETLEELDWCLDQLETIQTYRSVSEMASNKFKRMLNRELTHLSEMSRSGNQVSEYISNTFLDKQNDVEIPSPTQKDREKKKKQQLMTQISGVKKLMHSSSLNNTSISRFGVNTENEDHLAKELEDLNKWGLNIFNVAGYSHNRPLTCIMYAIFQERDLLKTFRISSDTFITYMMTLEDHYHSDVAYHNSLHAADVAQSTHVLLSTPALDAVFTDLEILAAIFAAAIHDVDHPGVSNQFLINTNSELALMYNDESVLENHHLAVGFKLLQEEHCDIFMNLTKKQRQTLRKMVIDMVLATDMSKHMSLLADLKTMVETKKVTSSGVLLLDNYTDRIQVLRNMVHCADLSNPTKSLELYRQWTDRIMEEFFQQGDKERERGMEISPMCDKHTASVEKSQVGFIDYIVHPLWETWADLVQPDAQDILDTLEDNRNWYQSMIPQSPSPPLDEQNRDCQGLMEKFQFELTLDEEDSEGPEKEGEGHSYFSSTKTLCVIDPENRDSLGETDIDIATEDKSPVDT
Voltage-gated inwardly rectifying potassium channel KCNH2, sequence (Q12809 whole entry): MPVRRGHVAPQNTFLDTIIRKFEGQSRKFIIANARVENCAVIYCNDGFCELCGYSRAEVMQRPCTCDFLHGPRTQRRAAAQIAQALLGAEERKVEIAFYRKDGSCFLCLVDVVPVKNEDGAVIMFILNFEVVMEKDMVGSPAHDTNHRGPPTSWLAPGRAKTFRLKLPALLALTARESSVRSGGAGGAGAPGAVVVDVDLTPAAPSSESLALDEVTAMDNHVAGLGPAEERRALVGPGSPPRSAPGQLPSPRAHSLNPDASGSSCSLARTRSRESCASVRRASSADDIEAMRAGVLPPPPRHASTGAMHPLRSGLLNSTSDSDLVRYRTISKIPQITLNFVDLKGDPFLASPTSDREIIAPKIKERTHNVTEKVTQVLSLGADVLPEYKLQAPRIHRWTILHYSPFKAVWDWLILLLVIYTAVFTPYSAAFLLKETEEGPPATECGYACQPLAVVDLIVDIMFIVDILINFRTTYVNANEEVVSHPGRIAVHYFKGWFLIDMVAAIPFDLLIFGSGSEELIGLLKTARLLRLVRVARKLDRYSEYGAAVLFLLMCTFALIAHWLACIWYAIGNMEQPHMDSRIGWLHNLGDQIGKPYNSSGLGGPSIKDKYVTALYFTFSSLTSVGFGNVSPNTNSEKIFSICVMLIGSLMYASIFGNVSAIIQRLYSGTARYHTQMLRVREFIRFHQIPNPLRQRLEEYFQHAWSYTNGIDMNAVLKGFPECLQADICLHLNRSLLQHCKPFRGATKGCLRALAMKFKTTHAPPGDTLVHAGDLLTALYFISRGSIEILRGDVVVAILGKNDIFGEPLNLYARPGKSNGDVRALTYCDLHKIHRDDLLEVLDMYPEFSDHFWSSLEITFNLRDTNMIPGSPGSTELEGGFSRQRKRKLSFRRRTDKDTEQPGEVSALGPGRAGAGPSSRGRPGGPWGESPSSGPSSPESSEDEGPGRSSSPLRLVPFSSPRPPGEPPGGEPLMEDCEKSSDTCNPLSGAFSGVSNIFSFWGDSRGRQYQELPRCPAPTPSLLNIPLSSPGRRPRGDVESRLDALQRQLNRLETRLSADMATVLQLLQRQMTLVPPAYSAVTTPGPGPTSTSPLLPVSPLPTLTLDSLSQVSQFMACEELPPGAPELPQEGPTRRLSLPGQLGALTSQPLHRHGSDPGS
cAMP and cAMP-inhibited cGMP 3',5'-cyclic phosphodiesterase 10A, sequence (Q9Y233 whole entry): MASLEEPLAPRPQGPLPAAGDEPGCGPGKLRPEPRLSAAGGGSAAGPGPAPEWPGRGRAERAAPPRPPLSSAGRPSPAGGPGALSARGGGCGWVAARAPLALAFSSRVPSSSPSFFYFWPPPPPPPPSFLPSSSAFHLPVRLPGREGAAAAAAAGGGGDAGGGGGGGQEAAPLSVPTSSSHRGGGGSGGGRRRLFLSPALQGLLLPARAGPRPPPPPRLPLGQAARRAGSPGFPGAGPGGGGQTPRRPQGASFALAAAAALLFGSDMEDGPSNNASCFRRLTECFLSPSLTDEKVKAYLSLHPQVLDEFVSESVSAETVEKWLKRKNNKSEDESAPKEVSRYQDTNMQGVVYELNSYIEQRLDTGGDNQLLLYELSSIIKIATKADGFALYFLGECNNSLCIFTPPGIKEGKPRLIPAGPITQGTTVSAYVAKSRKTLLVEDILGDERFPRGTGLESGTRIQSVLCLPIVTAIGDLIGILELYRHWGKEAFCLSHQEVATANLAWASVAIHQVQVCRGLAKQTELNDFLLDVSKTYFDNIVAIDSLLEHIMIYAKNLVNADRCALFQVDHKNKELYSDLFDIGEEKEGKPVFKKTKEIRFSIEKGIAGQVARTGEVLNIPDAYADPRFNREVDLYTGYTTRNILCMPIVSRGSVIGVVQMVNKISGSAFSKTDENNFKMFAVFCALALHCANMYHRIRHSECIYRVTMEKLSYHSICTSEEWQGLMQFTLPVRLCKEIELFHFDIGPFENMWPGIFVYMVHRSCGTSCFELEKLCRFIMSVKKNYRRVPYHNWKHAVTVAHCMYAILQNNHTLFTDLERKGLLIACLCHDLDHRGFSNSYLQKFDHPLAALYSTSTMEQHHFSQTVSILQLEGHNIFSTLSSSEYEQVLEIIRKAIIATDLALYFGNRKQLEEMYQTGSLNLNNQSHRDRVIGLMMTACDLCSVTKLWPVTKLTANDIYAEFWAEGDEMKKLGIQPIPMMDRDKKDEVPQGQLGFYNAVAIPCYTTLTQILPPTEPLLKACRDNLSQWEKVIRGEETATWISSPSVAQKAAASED

| SMILES | half-life [1] [h] | MRT last at 24 h [2] [h] | Activity [3] [%] | Tlast (Lung [4]) [h] | remaining at 1 h, 10 µM [5] [%] | IC50 [6] [nM] | IC50 [7] [nM] | Papp B→A at 2 h, 10 µM [8] [×10⁻⁶ cm/s] | Cmax (Plasma [9]) [pmol/g] | IC50 [10] [nM] | IC50 [11] [nM] | Tmax [12] [min] | AUClast (Plasma [13]) [pmol·h/g] | Ratio [14] | microsomal CLint at 1 µM [15] [µL/min/mg] | remaining at 1 h, 1 µM [16] [%] | inhibition (Rattus norvegicus) | ED50 (Rattus norvegicus) [µmol/kg] | inhibition (INH) [17] | MRT last at 24 h [18] [h] | other results |
| --- | --- | --- | --- | --- | --- | --- | --- | --- | --- | --- | --- | --- | --- | --- | --- | --- | --- | --- | --- | --- | --- |
| CN(C)C(=O)c1cccc(S(=O)(=O)N2CCS[C@H]2C(=O)O[C@@H](Cc2c(Cl)c[n+]([O-])cc2Cl)c2ccc(OC(F)F)c(OCC3CC3)c2)c1 | 4.39 | 1.33 | 94 | 24 | 51 | 0.0278 | 3560 | 3.18 | 9.8 | 0.053 | 810 | 4.98 | 10.38 | 5152 | 287 | 70.2 | Dose-dependent effect | 0.04 | Not Active | 5.56 | IC50 [19]: 7400 nM; Papp A→B at 2 h, 10 µM [20]: 0.42 ×10⁻⁶ cm/s; AUClast (Lung [21]): 65.27 nmol·h/g; IC50 [22]: 0.019 nM |
| CN(C)C(=O)c1cccc(S(=O)(=O)N2CCC[C@H]2C(=O)O[C@@H](Cc2c(Cl)c[n+]([O-])cc2Cl)c2ccc(OC(F)F)c(OCC3CC3)c2)c1 (relative stereo) | 5.18 | 1.08 | 76 | 24 | 78 | 0.0881 | 17000 | 10.2 | 20.65 | 0.0378 | 4030 | 4.98 | 33.27 | 2261 | 591 | 71.1 | Dose-dependent effect | 0.1 | Not Active | 4.52 | IC50 [19]: 25600 nM; Papp A→B at 2 h, 10 µM [20]: 0.48 ×10⁻⁶ cm/s; AUClast (Lung [21]): 49.65 nmol·h/g; IC50 [22]: 0.032 nM |

Reference: ChEMBL document CHEMBL4024768, “Discovery and Optimization of Thiazolidinyl and Pyrrolidinyl Derivatives as Inhaled PDE4 Inhibitors for Respiratory Diseases” (J Med Chem, 2017)
